The source of these data is ChEMBL document CHEMBL4425145, “Discovery of New Anti-Schistosomal Hits by Integration of QSAR-Based Virtual Screening and High Content Screening” (J Med Chem, 2016).

Calls of active or inactive are those of the source. The rule behind the calls is not given here. Where only a bound is given, the exact number is not on record here.

Broadly, the EC50 is the concentration giving half of the maximal effect. In general, IC50 refers to the concentration that inhibits the measured activity by half. Read a high IC50 as a need for much substance. In general, CC50 refers to the concentration at which the toxic effect on the cells reaches its halfway point.

Data set [1] relates to Schistosoma mansoni. Description: Antischistosomal activity against adult female Schistosoma mansoni BH assessed as inhibition of parasite motility at 20 to 100 uM after 48 to 72 hrs in absence of 0.01% triton X-100 by colloidal aggregation assay. It is filed as functional, organism-based. An outline of the steps:
(§1)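 Perfused adult worms held singly in complete DMEM at 37 °C, 5% CO2. Incubated with compound at 20 and 100 μM, with or without Triton X-100 (0.01%). HCS motility measured at 48 and 72 h, and activity with detergent compared with activity without it.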

For data set [2], the system named is Schistosoma mansoni. Description: Antischistosomal activity against adult female Schistosoma mansoni BH assessed as inhibition of parasite motility up to 72 hrs by HCS microscopic analysis. The class given is functional, organism-based. An outline of the steps: (§2)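 Adult worms perfused from portal hepatic and mesenteric veins of Swiss mice 42–49 days after percutaneous infection with 150 ± 10 cercariae. Worms held singly in DMEM with 10% FCS and 2 mM L-glutamine overnight at 37 °C, 5% CO2. Exposed to 0.10–100 μM against 0.1% DMSO, imaged at 0, 24, 48 and 72 h. Motility from image-overlap AdjustedRandIndex; EC50 from dose-response curves.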

The subject of data set [3] is Schistosoma mansoni. Description: Antischistosomal activity against adult male Schistosoma mansoni BH assessed as inhibition of parasite motility at 20 to 100 uM after 48 to 72 hrs in absence of 0.01% triton X-100 by colloidal aggregation assay. The class given is functional, organism-based. In a few lines:
as §1

Data set [4] deals with T1, Papain (Carica papaya, UniProt P00784).
T1 sequence (P00784 whole entry): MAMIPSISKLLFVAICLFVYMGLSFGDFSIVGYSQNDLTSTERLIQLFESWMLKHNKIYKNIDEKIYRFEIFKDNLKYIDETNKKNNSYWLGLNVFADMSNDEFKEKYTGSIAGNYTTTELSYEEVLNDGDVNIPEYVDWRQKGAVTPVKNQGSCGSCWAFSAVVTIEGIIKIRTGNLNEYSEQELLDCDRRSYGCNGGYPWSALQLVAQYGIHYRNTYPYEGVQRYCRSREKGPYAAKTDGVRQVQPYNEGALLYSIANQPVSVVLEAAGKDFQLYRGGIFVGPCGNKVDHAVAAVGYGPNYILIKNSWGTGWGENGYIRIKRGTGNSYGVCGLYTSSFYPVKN
Description: Inhibition of papaya papain using Z-FR-AMC fluorogenic peptide substrate preincubated for 5 mins followed by substrate addition. In a few lines:
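Papain (5 μg/mL) in 100 mM sodium acetate, pH 3.5, at 37 °C. Pre-incubated 5 min with compound at 20 and 100 μM, then reaction started with 50 μM Z-FR-AMC fluorogenic substrate. E-64 used as positive control.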

Data set [5] has as its system Schistosoma mansoni. The experiment in a line: Antischistosomal activity against Schistosoma mansoni BH schistosomula assessed as inhibition of parasite motility after 48 hrs by HCS microscopic analysis. It is filed as functional, organism-based. An outline of the steps:
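Schistosomula obtained from cercariae by vortex tail shedding (5 min), held overnight in Medium 169 under 5% CO2 at 120 per well. Dosed at 0.31–20 μM against DMSO 0.625% for 48 h. Motility taken by automated bright-field imaging as average object displacement, adjusted to DMSO control wells. EC50 from a four-parameter logistic fit.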

The test system of data set [6] is Schistosoma mansoni. The experiment in a line: Antischistosomal activity against adult male Schistosoma mansoni BH assessed as inhibition of parasite motility up to 72 hrs by HCS microscopic analysis. The class given is functional, organism-based. In a few lines: as §2
The test system of data set [7] is Schistosoma mansoni. The experiment in a line: Antischistosomal activity against Schistosoma mansoni BH schistosomula assessed as inhibition of parasite motility at 20 uM after 48 hrs by HCS microscopic analysis. It is filed as functional, organism-based. An outline of the steps: (§3)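 Cercariae vortexed at maximum speed for 5 min to shed tails and transform to schistosomula. Larvae resuspended in Medium 169 at 120 per well and held overnight under 5% CO2 before dosing. Exposed 48 h at 20 μM, vehicle DMSO 0.625%. Automated bright-field HCS imaging; Bayesian phenotype and motility scores adjusted to DMSO control wells on each plate.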

Data set [8] deals with Schistosoma mansoni. The experiment in a line: Antischistosomal activity against adult female Schistosoma mansoni BH assessed as inhibition of parasite motility at 20 to 100 uM after 48 to 72 hrs in presence of 0.01% triton X-100 by colloidal aggregation assay. The class given is functional, organism-based. An outline of the steps: as §1
The subject of data set [9] is Schistosoma mansoni. The experiment in a line: Antischistosomal activity against Schistosoma mansoni BH schistosomula assessed as morphological changes at 20 uM after 48 hrs by HCS microscopic analysis. It is filed as functional, organism-based. An outline of the steps: as §3
The subject of data set [10] is Schistosoma mansoni. Description: Antischistosomal activity against adult male Schistosoma mansoni BH assessed as inhibition of parasite motility at 20 to 100 uM after 48 to 72 hrs in presence of 0.01% triton X-100 by colloidal aggregation assay. The class given is functional, organism-based. An outline of the steps: as §1
Data set [11] is described as follows: Cytotoxicity against human WSS1 cells assessed as reduction in cell viability after 48 hrs by resazurin assay. The class given is cell-based. In a few lines:
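Human kidney WSS-1 epithelial cells grown in DMEM (4.5 g/L glucose, 10% FBS, gentamicin) and seeded at 5×10^4 cells/mL. Dosed 20 h later at 0.2–400 μM for 48 h at 37 °C, 5% CO2. Resazurin (final 0.01 mg/mL) added 4 h before the end; resorufin fluorescence read at ex 560/em 590 nm. Viability taken relative to DMSO (0.2–0.8%); CC50 from a four-parameter logistic fit.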
On the technique in general: The colour change of resazurin is a common sign of viable cells or microbes.

In data set [12] the test system is Schistosoma mansoni. The experiment in a line: Antischistosomal activity against adult male Schistosoma mansoni BH assessed as inhibition of parasite motility after 72 hrs by HCS microscopic analysis. It is filed as functional, organism-based. In a few lines:
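Adult worms perfused from portal hepatic and mesenteric veins of Swiss mice 42–49 days after percutaneous infection with 150 ± 10 cercariae; males placed singly in wells in DMEM with 10% fetal calf serum, 2 mM L-glutamine, penicillin and streptomycin; held overnight at 37 °C, 5% CO2. Exposed to 0.10–100 μM, DMSO 0.1% control. Image-based motility (overlap index) read at 72 h; EC50 from dose-response.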

The target of data set [13] is T2, Thioredoxin glutathione reductase (Schistosoma mansoni, UniProt Q962Y6).
T2 sequence (Q962Y6 whole entry): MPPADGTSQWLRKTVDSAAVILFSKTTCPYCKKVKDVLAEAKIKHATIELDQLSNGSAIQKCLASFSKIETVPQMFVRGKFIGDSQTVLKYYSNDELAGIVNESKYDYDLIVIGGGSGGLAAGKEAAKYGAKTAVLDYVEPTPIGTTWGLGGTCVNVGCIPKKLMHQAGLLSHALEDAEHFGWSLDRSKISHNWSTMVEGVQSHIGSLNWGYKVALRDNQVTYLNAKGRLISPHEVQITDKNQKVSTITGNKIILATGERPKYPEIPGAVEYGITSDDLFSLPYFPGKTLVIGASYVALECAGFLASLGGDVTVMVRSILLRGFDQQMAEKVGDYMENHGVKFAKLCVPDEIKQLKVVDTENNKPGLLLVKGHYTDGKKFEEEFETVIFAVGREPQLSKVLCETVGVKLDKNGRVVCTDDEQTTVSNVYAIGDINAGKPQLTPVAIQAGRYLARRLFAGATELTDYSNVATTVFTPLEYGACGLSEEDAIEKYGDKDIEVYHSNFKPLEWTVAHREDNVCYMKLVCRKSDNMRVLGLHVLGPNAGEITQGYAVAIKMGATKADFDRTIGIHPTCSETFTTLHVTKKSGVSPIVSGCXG
The experiment in a line: Inhibition of Schistosoma mansoni TGR.

Data set [14] deals with Schistosoma mansoni. The experiment in a line: Antischistosomal activity against Schistosoma mansoni BH schistosomula assessed as darkening of schistosomula at 20 uM after 48 hrs by HCS microscopic analysis. It is filed as functional, organism-based. In a few lines: as §3
The test system of data set [15] is Schistosoma mansoni. The experiment in a line: Antischistosomal activity against Schistosoma mansoni BH schistosomula assessed as rounding appearance of schistosomula at 20 uM after 48 hrs by HCS microscopic analysis. It is filed as functional, organism-based. An outline of the steps:
as §3

The test system of data set [16] is Schistosoma mansoni. Description: Antischistosomal activity against Schistosoma mansoni BH schistosomula assessed as multiple vacuole appearance at 20 uM after 48 hrs by HCS microscopic analysis. It is filed as functional, organism-based. An outline of the steps: as §3

For `COc1ccc(/C=C/[N+](=O)[O-])cc1OC`, the inhibition entry in data set [1], in data set [3], in data set [8] and in data set [10] was “Active” in each case. The EC50 in data set [2] was 5.77 µM; in data set [5], > 20 µM; in [6] it was 29.8 µM. The IC50 in data set [4] was > 100 µM. The “motility inhibition activity call” value in data set [7] was “Active”. Further, in [9], the outcome was Active. Moreover, the CC50 in [11] was 17.5 µM.

Take `O=C(C1CCCCC1)N1CC(=O)N2CCc3ccccc3C2C1` (stereo not drawn) [PRAZIQUANTEL]: the EC50 in data set [2] was 0.64 µM; in data set [12], 0.22 µM; in [5] it was 1.9 µM. Further, the CC50 in [11] is > 400 µM.

Consider `COc1ccc(C(=O)c2no[n+]([O-])c2C(=O)c2ccc(OC)cc2)cc1`, for which, in data set [13], inhibition was half-maximal at 0.1 µM (IC50).

On to `Cc1noc(/C=C/c2ccccn2)c1[N+](=O)[O-]`, for which the inhibition entry in [1], in data set [3], in data set [8] and in data set [10] was “Active” each time. The EC50 in data set [2] was 5.68 µM; in [5], 3.23 µM; in [6], 6.43 µM. Further, the outcome in data set [14], in [15], in data set [16] and in [9] was Active. In addition, the IC50 in [4] is > 100 µM. The “motility inhibition activity call” value in [7] was “Active”. For the same molecule, the CC50 in data set [11] came to 16.4 µM.

In the case of `CC(=O)c1ccc(NCCC(=O)c2cccs2)cc1`, in data set [5], the EC50 is > 20 µM. The “motility inhibition activity call” value in data set [7] is “Active”. Besides, in [9], the outcome was Active.

As to `O=C1CC(Sc2nnc[nH]2)C(=O)N1c1ccc(I)cc1` (stereo not drawn), the results for the half-maximal effective concentration (EC50) in [2], in data set [5] and in data set [6] were 17.9 µM, > 20 µM and 10.2 µM, respectively. The IC50 in [4] is > 100 µM. The “motility inhibition activity call” value in data set [7] is “Active”. Moreover, the outcome in data set [9] was Active. Moreover, the CC50 in [11] was determined as 133 µM.

For `N#Cc1cn(-c2ccccc2)nc1-c1ccco1`, in [5], the EC50 was > 20 µM. The “motility inhibition activity call” value in data set [7] is “Active”. For the same molecule, the outcome in data set [9] was Active.

Regarding `O=S(=O)(Cc1ccccc1)c1nc2ccccc2s1`, the inhibition result in [1], in data set [3], in [8] and in [10] was “Active” in each case. Besides, the figures for the EC50 in data set [2], in data set [5] and in data set [6] were 4.91 µM, 2.62 µM and 21.1 µM, respectively. The result in [14], in data set [15], in data set [16] and in [9] was Active. In addition, the IC50 in data set [4] was > 100 µM. In data set [7], the “motility inhibition activity call” value was “Active”. The CC50 in data set [11] was determined as 28.5 µM.

In data set [13], `O=C(CSc1ccccn1)Nc1nonc1[N+](=O)[O-]` yielded an IC50 of 7.08 µM.
